From ChEMBL document CHEMBL2163259, “ADME-guided design and synthesis of aryloxanyl pyrazolone derivatives to block mutant superoxide dismutase 1 (SOD1) cytotoxicity and protein aggregation: potential application for the treatment of amyotrophic lateral sclerosis” (J Med Chem, 2012)
The source made the active and inactive calls. No cut-off for these calls is given here.

Columns and labels:
Rattus norvegicus [1] = assay: Oral bioavailability in Sprague-Dawley rat at 1 mg/kg; assay type: ADME, organism-based; conditions: in vivo
Summary of the method: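 Sprague-Dawley rats received a single bolus of 1 mg/kg, given both intravenously and orally. Plasma PK parameters, including oral bioavailability (F%), were derived from the two routes.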

[2] = target: Sodium-dependent dopamine transporter (Homo sapiens) (UniProt Q01959); assay: Inhibition of human dopamine transporter at 10 uM by radioligand displacement assay
Summary of the method: (§1)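 Single concentration of 10 μM, tested in duplicate as part of a contracted panel of 68 in vitro enzyme and receptor assays. The panel covers common adverse CNS, cardiovascular, pulmonary and genotoxic targets.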

[3] = Half life in Sprague-Dawley rat at 1 mg/kg, iv; assay type: ADME, organism-based; set-up: dose 1 mg/kg, route intravenous; conditions: in vivo
Summary of the method: (§2)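 Sprague-Dawley rats given a single 1 mg/kg bolus, intravenous or oral. Plasma PK parameters (AUC, dose-normalised AUC, half-life, clearance, Vss, Cmax, Tmax, oral bioavailability) derived from plasma levels.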

Caco-2 = assay: Apparent permeability from basolateral to apical side in human Caco2 cells; assay type: ADME, cell-based
Cytochrome P450 3A4 = Cytochrome P450 3A4 (Homo sapiens, UniProt P08684); assay: Inhibition of CYP3A4 using testosterone as substrate; assay type: ADME
Summary of the method: (§3)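 Reversible inhibition of CYP isozymes in human liver microsomes, each isozyme with a single probe substrate. CYP3A4 tested with both testosterone and midazolam. IC50 determined.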

[4] = Half life in human microsomes at 5 uM incubated for 1 hr at 37 degC in presence of NADPH; assay type: ADME, Microsome; conditions: 1 h, 5 µM
[5] = target: Androgen receptor (Rattus norvegicus) (UniProt P15207); assay: Inhibition of rat testosterone receptor at 10 uM by radioligand displacement assay; summary of the method: as §1
[6] = target: Delta-type opioid receptor (Homo sapiens) (UniProt P41143); assay: Inhibition of human delta-type opioid receptor at 10 uM by radioligand displacement assay
Summary of the method: (§4)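 LeadProfilingScreen panel of 68 in vitro enzyme and receptor assays. Compound tested at 10 μM in duplicate.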

Mus musculus [7] = species: Mus musculus; assay: Inhibition of mouse phorbol ester site of PKC at 10 uM by radioligand displacement assay; summary of the method: as §1
Cytochrome P450 2C9 = Cytochrome P450 2C9 (Homo sapiens, UniProt P11712); assay: Inhibition of CYP2C9; assay type: ADME; summary of the method: as §3
[8] = target: B2 bradykinin receptor (Homo sapiens) (UniProt P30411); assay: Inhibition of human bradykinin B2 receptor at 10 uM by radioligand displacement assay; summary of the method: as §4
[9] = target: Glutamate NMDA receptor (Rattus norvegicus) (UniProt P35439+Q00959+Q00960+Q00961+Q62645+Q8VHN2+Q9R1M7); assay: Inhibition of rat NMDA receptor glutamate and glycine binding site at 10 uM by radioligand displacement assay; assay type: protein-complex assay; summary of the method: as §1
Homo sapiens [10] = species: Homo sapiens; assay: Inhibition of human Sigma delta2 receptor at 10 uM by radioligand displacement assay; summary of the method: as §4
[11] = AUClast in Sprague-Dawley rat at 1 mg/kg, iv; assay type: ADME, organism-based; set-up: dose 1 mg/kg, route intravenous, time 0 - last; conditions: plasma; summary of the method: as §2
[12] = target: Alpha-1A adrenergic receptor (Rattus norvegicus) (UniProt P43140); assay: Inhibition of rat adrenergic alpha1A receptor at 10 uM by radioligand displacement assay; summary of the method: as §1
Rattus norvegicus [13] = species: Rattus norvegicus; assay: Inhibition of rat sodium channel site 2 at 10 uM by radioligand displacement assay; summary of the method: as §1
Rattus norvegicus [14] = species: Rattus norvegicus; assay: Inhibition of rat GABA transporter at 10 uM by radioligand displacement assay; summary of the method: as §1
[15] = target: Beta-1 adrenergic receptor (Homo sapiens) (UniProt P08588); assay: Inhibition of human beta1 adrenergic receptor at 10 uM by radioligand displacement assay; summary of the method: as §4
Rattus norvegicus [16] = species: Rattus norvegicus; assay: Inhibition of rat N-type calcium channel at 10 uM by radioligand displacement assay; summary of the method: as §1
[17] = target: Muscarinic acetylcholine receptor M1 (Homo sapiens) (UniProt P11229); assay: Inhibition of human muscarinic M1 receptor at 10 uM by radioligand displacement assay; summary of the method: as §1
Rattus norvegicus [18] = species: Rattus norvegicus; assay: Inhibition of rat imidazoline I2 receptor at 10 uM by radioligand displacement assay; summary of the method: as §1
[19] = target: Adenosine receptor A2a (Homo sapiens) (UniProt P29274); assay: Inhibition of human adenosine A2 receptor at 10 uM by radioligand displacement assay; summary of the method: as §4
Cytochrome P450 1A2 = Cytochrome P450 1A2 (Homo sapiens, UniProt P05177); assay: Inhibition of CYP1A2; assay type: ADME; summary of the method: as §3
[20] = Efflux ratio of permeability from basolateral to apical side over apical to basolateral side in human Caco2 cells; assay type: ADME, cell-based; conditions: Caco-2
Rattus norvegicus [21] = species: Rattus norvegicus; assay: Inhibition of rat GABAA receptor muscimol site at 10 uM by radioligand displacement assay; summary of the method: as §1
Homo sapiens [22] = species: Homo sapiens; assay: Inhibition of human nicotinic acetylcholine receptor at 10 uM by radioligand displacement assay; summary of the method: as §1
[23] = test system: Superoxide dismutase [Cu-Zn] (Homo sapiens), P00441 [G94A]; assay: Inhibition of SOD1 G93A mutant aggregation-induced cytotoxicity in human HEK293 cells by cytotoxicity protection assay; assay type: cell-based
[24] = target: L-type calcium channel, benzothiazepine site (Rattus norvegicus, UniProt P22002+P27732+Q02485); assay: Inhibition of rat calcium channel L-type, benzothiazepine site at 10 uM by radioligand displacement assay; summary of the method: as §1
Rattus norvegicus [25] = assay: Dose normalised AUC in Sprague-Dawley rat at 1 mg/kg, iv; assay type: ADME, organism-based; set-up: dose 1 mg/kg, route intravenous; conditions: in vivo; summary of the method: as §2
Mus musculus [26] = assay: Neuroprotective activity in SOD1 G93A mutant B6SJL mouse ALS model assessed as life extension at 10 mg/kg administered qd for 1 week (reference value: 125.7 +/- 4.9 days); assay type: functional
[27] = target: Histamine H2 receptor (Homo sapiens) (UniProt P25021); assay: Inhibition of human histamine H2 receptor at 10 uM by radioligand displacement assay; summary of the method: as §1
[28] = Plasma concentration in B6SJL mouse at 300 mg/kg after 6 hrs by mass spectrometry; assay type: ADME, organism-based; set-up: dose 300 mg/kg
Summary of the method: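 Single 300 mg/kg bolus i.p. injection in B6SJL mice; blood and brain collected at 0, 1, 3, 6, 12 and 24 h, flash frozen in liquid nitrogen and stored at -80 °C. Samples analysed by mass spectrometry with ESI ionization in MRM mode.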

Mus musculus [29] = species: Mus musculus; assay: Inhibition of mouse IL-1 at 10 uM by radioligand displacement assay; summary of the method: as §1
[30] = AUClast in Sprague-Dawley rat at 1 mg/kg, po; assay type: ADME, organism-based; set-up: dose 1 mg/kg, route oral, time 0 - last; conditions: plasma; summary of the method: as §2
Plasma = assay: Plasma protein binding in human; assay type: ADME, cell-free
[31] = target: Muscarinic acetylcholine receptor M2 (Homo sapiens) (UniProt P08172); assay: Inhibition of human muscarinic M2 receptor at 10 uM by radioligand displacement assay; summary of the method: as §1
[32] = target: Neuropeptide Y receptor type 1 (Homo sapiens) (UniProt P25929); assay: Inhibition of human Neuropeptide Y Y1 receptor at 10 uM by radioligand displacement assay; summary of the method: as §4
[33] = target: 5-hydroxytryptamine receptor 3A (Homo sapiens) (UniProt P46098); assay: Inhibition of human 5HT3A receptor at 10 uM by radioligand displacement assay; summary of the method: as §4
[34] = Volume of distribution at steady state in Sprague-Dawley rat at 1 mg/kg, iv; assay type: ADME, organism-based; set-up: dose 1 mg/kg, route intravenous; conditions: in vivo, read-out: Vdss
Summary of the method: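 Sprague-Dawley rats received a single bolus of 1 mg/kg by i.v. or by oral route. Plasma PK parameters were derived from the plasma concentration profile.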

[35] = target: D(1A) dopamine receptor (Homo sapiens) (UniProt P21728); assay: Inhibition of human dopamine D1 receptor at 10 uM by radioligand displacement assay; summary of the method: as §4
[36] = target: Kappa-type opioid receptor (Homo sapiens) (UniProt P41145); assay: Inhibition of human kappa-type opioid receptor at 10 uM by radioligand displacement assay; summary of the method: as §1
Kappa-type opioid receptor (Homo sapiens), sequence (P41145 whole entry): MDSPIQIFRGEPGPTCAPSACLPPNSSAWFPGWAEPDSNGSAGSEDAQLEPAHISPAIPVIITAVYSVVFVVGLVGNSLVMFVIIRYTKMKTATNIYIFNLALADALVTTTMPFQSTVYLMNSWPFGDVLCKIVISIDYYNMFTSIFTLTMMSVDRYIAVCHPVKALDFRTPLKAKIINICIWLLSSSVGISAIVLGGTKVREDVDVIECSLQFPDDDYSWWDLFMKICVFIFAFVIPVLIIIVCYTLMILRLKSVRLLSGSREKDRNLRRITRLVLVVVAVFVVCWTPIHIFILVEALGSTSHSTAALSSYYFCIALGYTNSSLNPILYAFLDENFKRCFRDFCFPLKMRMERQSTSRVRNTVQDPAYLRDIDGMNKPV

Cytochrome P450 1A2, sequence (P05177 whole entry): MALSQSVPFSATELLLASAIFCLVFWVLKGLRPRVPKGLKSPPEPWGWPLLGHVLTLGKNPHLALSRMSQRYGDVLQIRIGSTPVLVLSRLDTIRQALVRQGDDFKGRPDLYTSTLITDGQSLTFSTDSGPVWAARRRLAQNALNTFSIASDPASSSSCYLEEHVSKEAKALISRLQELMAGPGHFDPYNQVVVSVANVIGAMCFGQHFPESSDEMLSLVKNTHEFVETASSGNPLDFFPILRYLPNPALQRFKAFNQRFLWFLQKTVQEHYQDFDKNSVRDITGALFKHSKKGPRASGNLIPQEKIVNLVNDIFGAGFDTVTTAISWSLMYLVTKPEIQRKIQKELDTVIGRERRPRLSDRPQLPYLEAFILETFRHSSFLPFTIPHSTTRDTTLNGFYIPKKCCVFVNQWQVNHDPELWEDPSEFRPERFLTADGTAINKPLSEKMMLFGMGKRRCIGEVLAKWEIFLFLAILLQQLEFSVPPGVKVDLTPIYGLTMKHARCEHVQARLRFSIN
D(1A) dopamine receptor (Homo sapiens), sequence (P21728 whole entry): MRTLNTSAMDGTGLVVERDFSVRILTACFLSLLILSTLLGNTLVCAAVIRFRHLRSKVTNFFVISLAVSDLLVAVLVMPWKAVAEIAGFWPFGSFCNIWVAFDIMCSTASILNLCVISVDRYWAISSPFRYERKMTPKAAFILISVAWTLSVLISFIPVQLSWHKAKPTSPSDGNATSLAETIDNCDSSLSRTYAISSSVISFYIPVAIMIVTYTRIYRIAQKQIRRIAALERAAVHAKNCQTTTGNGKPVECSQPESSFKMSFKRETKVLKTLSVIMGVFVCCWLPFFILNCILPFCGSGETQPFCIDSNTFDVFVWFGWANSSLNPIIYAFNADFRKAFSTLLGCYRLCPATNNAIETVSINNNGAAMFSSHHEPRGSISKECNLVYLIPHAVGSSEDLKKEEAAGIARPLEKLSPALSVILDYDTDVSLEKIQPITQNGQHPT
Delta-type opioid receptor (Homo sapiens), sequence (P41143 whole entry): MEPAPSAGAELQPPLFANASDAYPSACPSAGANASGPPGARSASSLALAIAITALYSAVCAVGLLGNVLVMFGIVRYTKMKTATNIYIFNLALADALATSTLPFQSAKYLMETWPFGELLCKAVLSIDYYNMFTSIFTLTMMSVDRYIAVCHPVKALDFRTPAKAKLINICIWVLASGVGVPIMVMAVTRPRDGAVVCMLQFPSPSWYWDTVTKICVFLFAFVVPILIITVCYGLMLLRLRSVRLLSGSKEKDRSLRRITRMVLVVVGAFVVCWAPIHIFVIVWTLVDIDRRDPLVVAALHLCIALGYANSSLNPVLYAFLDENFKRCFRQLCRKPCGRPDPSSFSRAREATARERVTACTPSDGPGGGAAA
5-hydroxytryptamine receptor 3A (Homo sapiens), sequence (P46098 whole entry): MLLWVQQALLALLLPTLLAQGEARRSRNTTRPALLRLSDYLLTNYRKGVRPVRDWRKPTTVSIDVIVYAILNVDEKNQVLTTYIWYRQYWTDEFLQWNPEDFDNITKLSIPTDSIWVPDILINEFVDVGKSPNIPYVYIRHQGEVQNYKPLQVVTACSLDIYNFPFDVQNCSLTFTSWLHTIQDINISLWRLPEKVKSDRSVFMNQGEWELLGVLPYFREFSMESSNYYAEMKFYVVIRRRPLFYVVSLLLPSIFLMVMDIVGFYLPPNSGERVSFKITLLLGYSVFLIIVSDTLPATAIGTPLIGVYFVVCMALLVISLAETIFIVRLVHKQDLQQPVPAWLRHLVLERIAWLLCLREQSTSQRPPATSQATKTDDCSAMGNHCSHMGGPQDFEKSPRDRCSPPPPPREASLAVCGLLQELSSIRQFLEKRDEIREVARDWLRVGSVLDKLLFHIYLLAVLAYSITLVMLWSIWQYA
Muscarinic acetylcholine receptor M2 (Homo sapiens), sequence (P08172 whole entry): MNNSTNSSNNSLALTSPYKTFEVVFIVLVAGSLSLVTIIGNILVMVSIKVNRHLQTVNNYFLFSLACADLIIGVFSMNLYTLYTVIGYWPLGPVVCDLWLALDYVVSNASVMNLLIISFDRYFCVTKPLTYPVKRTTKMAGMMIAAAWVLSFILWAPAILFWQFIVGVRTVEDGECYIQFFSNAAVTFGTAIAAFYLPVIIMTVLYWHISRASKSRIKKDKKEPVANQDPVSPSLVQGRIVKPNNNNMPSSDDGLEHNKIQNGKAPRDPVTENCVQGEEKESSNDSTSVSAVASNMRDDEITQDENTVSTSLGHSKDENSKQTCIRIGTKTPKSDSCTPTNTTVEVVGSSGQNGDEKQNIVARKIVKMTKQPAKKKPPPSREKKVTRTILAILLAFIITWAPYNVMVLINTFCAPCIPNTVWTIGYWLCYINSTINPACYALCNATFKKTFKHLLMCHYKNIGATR
B2 bradykinin receptor (Homo sapiens), sequence (P30411 whole entry): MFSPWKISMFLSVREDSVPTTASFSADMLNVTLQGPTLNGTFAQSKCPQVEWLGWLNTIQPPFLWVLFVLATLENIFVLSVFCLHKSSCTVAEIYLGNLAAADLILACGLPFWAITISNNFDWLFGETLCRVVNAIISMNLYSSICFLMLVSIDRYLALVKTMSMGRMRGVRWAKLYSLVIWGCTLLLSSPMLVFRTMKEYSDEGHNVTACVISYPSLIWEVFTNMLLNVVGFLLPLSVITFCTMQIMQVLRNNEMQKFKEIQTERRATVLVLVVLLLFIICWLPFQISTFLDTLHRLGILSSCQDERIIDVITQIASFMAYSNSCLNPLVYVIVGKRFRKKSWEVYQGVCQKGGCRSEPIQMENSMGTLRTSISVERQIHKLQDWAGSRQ
Cytochrome P450 3A4, sequence (P08684 whole entry): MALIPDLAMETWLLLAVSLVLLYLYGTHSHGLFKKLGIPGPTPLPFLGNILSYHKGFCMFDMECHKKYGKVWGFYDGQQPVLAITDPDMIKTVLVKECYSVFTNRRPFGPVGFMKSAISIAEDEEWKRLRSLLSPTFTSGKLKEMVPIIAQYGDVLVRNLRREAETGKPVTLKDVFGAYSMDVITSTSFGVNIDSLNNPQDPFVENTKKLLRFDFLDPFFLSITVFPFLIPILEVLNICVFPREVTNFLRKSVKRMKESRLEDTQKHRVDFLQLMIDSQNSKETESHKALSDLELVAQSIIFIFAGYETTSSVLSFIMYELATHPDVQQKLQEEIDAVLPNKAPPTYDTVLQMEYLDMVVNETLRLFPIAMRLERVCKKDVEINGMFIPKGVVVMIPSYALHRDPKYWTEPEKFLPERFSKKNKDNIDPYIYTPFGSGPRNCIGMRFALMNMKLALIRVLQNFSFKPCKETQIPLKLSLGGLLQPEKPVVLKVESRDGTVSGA
Histamine H2 receptor (Homo sapiens), sequence (P25021 whole entry): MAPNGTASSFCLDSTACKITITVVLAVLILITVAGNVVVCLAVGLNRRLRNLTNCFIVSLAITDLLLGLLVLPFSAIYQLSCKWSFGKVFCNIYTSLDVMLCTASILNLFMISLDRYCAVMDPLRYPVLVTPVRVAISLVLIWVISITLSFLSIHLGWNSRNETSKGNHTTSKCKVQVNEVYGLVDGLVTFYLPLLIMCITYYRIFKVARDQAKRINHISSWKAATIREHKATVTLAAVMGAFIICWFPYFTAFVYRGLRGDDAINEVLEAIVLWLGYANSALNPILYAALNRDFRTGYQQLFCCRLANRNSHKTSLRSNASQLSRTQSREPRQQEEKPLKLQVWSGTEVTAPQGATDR
Cytochrome P450 2C9, sequence (P11712 whole entry): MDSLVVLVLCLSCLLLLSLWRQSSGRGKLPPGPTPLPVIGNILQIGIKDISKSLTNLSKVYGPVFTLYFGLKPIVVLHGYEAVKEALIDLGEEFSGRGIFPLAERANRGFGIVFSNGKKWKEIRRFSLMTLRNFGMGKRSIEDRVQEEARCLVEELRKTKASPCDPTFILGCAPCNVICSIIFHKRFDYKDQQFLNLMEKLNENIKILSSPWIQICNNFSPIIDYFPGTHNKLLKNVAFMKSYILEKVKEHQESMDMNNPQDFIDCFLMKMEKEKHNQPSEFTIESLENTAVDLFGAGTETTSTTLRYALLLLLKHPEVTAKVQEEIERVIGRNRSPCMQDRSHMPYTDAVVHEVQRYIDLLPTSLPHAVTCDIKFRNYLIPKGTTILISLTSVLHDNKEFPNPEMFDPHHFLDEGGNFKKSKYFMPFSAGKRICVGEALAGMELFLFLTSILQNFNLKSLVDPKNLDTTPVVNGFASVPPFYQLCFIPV
Superoxide dismutase [Cu-Zn] (Homo sapiens), P00441 [G94A], sequence (P00441 whole entry G94A): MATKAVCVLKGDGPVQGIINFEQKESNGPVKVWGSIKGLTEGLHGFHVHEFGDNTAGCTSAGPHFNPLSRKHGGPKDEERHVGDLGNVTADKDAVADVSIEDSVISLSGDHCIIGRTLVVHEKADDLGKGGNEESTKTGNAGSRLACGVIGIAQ
Neuropeptide Y receptor type 1 (Homo sapiens), sequence (P25929 whole entry): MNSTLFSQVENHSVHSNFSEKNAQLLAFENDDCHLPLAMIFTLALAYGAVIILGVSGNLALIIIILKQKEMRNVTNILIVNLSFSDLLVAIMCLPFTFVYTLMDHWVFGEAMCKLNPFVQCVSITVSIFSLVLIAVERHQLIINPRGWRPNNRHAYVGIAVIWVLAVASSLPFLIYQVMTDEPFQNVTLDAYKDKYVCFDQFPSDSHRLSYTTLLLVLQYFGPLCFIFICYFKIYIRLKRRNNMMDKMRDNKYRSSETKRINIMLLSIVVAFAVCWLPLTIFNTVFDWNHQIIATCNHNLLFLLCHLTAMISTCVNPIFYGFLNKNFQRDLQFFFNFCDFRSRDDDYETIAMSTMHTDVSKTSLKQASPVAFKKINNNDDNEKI

`O=c1cc(COc2cc(Cl)cc(Cl)c2)[nH][nH]1` showed an F (Rattus norvegicus [1]) of 27%, an inhibition [2] of 11% and a half-life [3] of 2.1 h. For the same compound, the Papp (Caco-2) was 141 nm/s, the IC50 (Cytochrome P450 3A4) was > 50 µM and the t1/2 [4] was 1.55 h. For the same compound, the inhibition [5] was 3%, the inhibition [6] was 25% and the inhibition (Mus musculus [7]) was 1%. For the same compound, the IC50 (Cytochrome P450 2C9) was > 50 µM, the inhibition [8] was -10% and the inhibition [9] was 5%. The inhibition (Homo sapiens [10]) was 5%, the AUC(0-t) [11] was 0.179 µg·h/mL and the inhibition [12] was -2%. It also gave an inhibition (Rattus norvegicus [13]) of 4%, an inhibition (Rattus norvegicus [14]) of -4% and an inhibition [15] of 1%. It also gave an inhibition (Rattus norvegicus [16]) of 3%, an inhibition [17] of 2% and an inhibition (Rattus norvegicus [18]) of 12%. The inhibition [19] was -2%, the IC50 (Cytochrome P450 1A2) was > 50 µM and the efflux ratio [20] was 0.4. The inhibition (Rattus norvegicus [21]) was 1%, the inhibition (Homo sapiens [22]) was 7% and the inhibition [23] was “Active”. It also gave an inhibition at 10 µM [24] of -2%, an AUC/dose (Rattus norvegicus [25]) of 184 ng·h/mL/mg/kg and a Survival (Mus musculus [26]) of 135 days. The inhibition [27] was 3%, the concentration at 6 h [28] was 347 µM and the inhibition (Mus musculus [29]) was 3%. The AUC(0-t) [30] was 0.042 µg·h/mL, the PPB (Plasma) was 98% and the inhibition [31] was -2%. For the same compound, the inhibition [32] was -1%, the inhibition [33] was 7% and the Vd [34] was 5.7 L/kg. The inhibition [35] was 3% and the inhibition [36] was -9%.
